# Data taken from ChEMBL document CHEMBL4373677, “The cytotoxic potential of cationic triangulenes against tumour cells” (Medchemcomm, 2019).
# The source made the active and inactive calls. The rule behind the calls is not given here.
# Experiments:
# MDA-MB-231 [1] = test: Induction of DNA double strand breaks in human MDA-MB-231 cells assessed as gammaH2AX phosphorylation at 1 uM incubated for 16 hrs by flow cytometry (reference value: 6.1 +/-0.7%); type: functional
# MDA-MB-231 [2] = test: Cell cycle arrest in human MDA-MB-231 cells assessed as accumulation at S-phase at 1 to 10 uM incubated for 16 hrs by flow cytometry; type: functional, cell-based
# MDA-MB-231 [3] = test: Cell cycle arrest in human MDA-MB-231 cells assessed as accumulation at G2 phase at 1 to 10 uM incubated for 16 hrs by flow cytometry; type: functional, cell-based
# MDA-MB-231 [4] = test: Antiproliferative activity against human MDA-MB-231 cells assessed as reduction in cell viability after 4 days by [3H]-thymidine incorporation assay; type: functional, cell-based
# Summary of the method: (§1)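 MDA-MB-231 and HCT116 cells (ATCC) seeded at 3000 cells/well on tissue-culture-treated plates as monolayers and incubated 3 days. Compound then added for four days. 3H-thymidine pulse of 0.04 µCi/well for 5 h before harvest. Proliferation read as 3H-thymidine incorporation into S-phase DNA. Mean % of untreated cells is reported; IC50 is the concentration giving 50% inhibition.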
# MDA-MB-231 [5] = test: Induction of DNA double strand breaks in human MDA-MB-231 cells assessed as gammaH2AX phosphorylation at 5 uM incubated for 16 hrs by flow cytometry (reference value: 6.1 +/-0.7%); type: functional
# HCT-116 [6] = test: Antiproliferative activity against human HCT116 cells assessed as reduction in cell viability after 4 days by [3H]-thymidine incorporation assay; type: functional, cell-based; summary of the method: as §1
# [7] = Stability of carbenium ionic form, pKR+ of the compound by spectrophotometric analysis; type: physicochemical
# Summary of the method: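 Calibration of molar absorbance at the 330 nm peak, made with the compound in 0.1 M acetic acid, where the alcohol is completely ionised. pKR+ derived from the absorbance relationship in eqn (1).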
# Calf thymus DNA [8] = test: Binding affinity to calf thymus DNA assessed as binding constant at 1 uM incubated for 24 hrs by competitive dialysis technique; type: nucleic-acid assay; conditions: Bos taurus
# HCT-116 [9] = test: Antiproliferative activity against human HCT116 cells assessed as cell viability at 10 uM after 4 days by [3H]-thymidine incorporation assay relative to control; type: functional; conditions: read-out: Activity; summary of the method: as §1
# HCT-116 [10] = test: Antiproliferative activity against human HCT116 cells cultured as 3D-spheroids assessed as reduction in cell viability after 4 days by [3H]-thymidine incorporation assay; type: functional, cell-based
# Summary of the method: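 HCT116 spheroids: 4000 cells/well seeded in ultra-low attachment plates, then centrifuged at 1000 × g for 10 min to start spheroid formation. After 3 days, compounds added for four days. 3H-thymidine (0.08 µCi/well) added 16 h before harvest. Inhibition read as thymidine incorporation relative to untreated cells. IC50 is the concentration giving 50% inhibition.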
# MDA-MB-231 [11] = test: Cell cycle arrest in human MDA-MB-231 cells assessed as accumulation at G1 phase at 1 to 10 uM incubated for 16 hrs by flow cytometry; type: functional, cell-based
# MDA-MB-231 [12] = test: Induction of DNA double strand breaks in human MDA-MB-231 cells assessed as gammaH2AX phosphorylation at 10 uM incubated for 16 hrs by flow cytometry (reference value: 6.1 +/-0.7%); type: functional
# Calf thymus DNA [13] = test: Binding affinity to calf thymus DNA assessed as binding constant at 25 uM in sodium phosphate buffer solution at pH 7 by UV-Visible spectrophotometry; type: nucleic-acid assay; conditions: Bos taurus
# MDA-MB-231 [14] = test: Antiproliferative activity against human MDA-MB-231 cells assessed as cell viability at 10 uM after 4 days by [3H]-thymidine incorporation assay relative to control; type: functional; conditions: read-out: Activity; summary of the method: as §1
# dsDNA = test: Binding affinity to 12-mer duplex oligonucleotide (unknown origin) assessed as melting temperature at 5 uM in sodium phosphate buffer at pH 7 by UV-VIS spectrophotometry (reference value: 52.8 degC); type: nucleic-acid assay
# HCT-116 [15] = test: Antiproliferative activity against human HCT116 cells assessed as reduction in cell viability at 10 uM after 4 days by [3H]-thymidine incorporation assay relative to control; type: functional; summary of the method: as §1
# MDA-MB-231 [16] = test: Antiproliferative activity against human MDA-MB-231 cells assessed as reduction in cell viability at 10 uM after 4 days by [3H]-thymidine incorporation assay relative to control; type: functional; summary of the method: as §1
# Calf thymus DNA [17] = test: Binding affinity to calf thymus DNA assessed as binding constant by emission titration analysis; type: nucleic-acid assay; conditions: Bos taurus
# MDA-MB-231 [18] = test: Cell cycle arrest in human MDA-MB-231 cells assessed as accumulation at S-phase at 1 uM incubated for 16 hrs by flow cytometry; type: functional, cell-based
# Summary of the method: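 Cells seeded at 106 per well in 6-well plates, exposed to compound for 16 h, harvested, washed, blocked in 1% FCS/PBS. Stained with anti-γH2AX (phospho-Ser139, 1:500, 2 h, room temperature), then Alexa 488 anti-mouse Fab (1:400, 1 h, room temperature, dark). Counterstained with RNase (1 µg/mL) plus propidium iodide (10 µg/mL) for 30 min. Cell-cycle profiles read by flow cytometry.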
# [19] = Dissociation constant, pKa of the compound; type: physicochemical
Structure (SMILES),Activity (MDA-MB-231 [1]) [%],IC50 (MDA-MB-231 [4]) [nM],Activity (MDA-MB-231 [5]) [%],IC50 (HCT-116 [6]) [nM],pKR+ [7],IC50 (HCT-116 [10]) [nM],Activity (MDA-MB-231 [12]) [%],inhibition (HCT-116 [15]),inhibition (MDA-MB-231 [16]),further results
c1cc2oc3cccc4oc5cccc6oc(c1)c2[c+](c34)c65,8.8,448,57.5,708,9.1,> 1000,43.6,–,–,Activity (MDA-MB-231 [2]): inactive; Activity (MDA-MB-231 [3]): Active; Kb (Calf thymus DNA [8]): 4.1 ×10⁴ /M; viability at 10 µM (HCT-116 [9]): < 1%; Activity (MDA-MB-231 [11]): Active; Kb (Calf thymus DNA [13]): 4.1 ×10⁴ /M; viability at 10 µM (MDA-MB-231 [14]): < 1%; Tm (dsDNA): 57.3 °C
CCCn1c2cccc3oc4cccc5c4[c+](c32)c2c1cccc2n5CCC,13.6,77.5,1.3,106 to 111,19.4,21,2.4,Active,Active,–
CCCn1c2cccc3oc4cccc5oc6cccc1c6[c+](c45)c32,12.9,87.5,30.6,256 to 321,14.5,38,27.8,Active,Active,Kb (Calf thymus DNA [17]): 8.1 ×10⁶ /M
CCCCn1c2cccc3c2[c+]2c4c1cccc4n(CCCC)c1cccc(c12)n3CCCC.F[B-](F)(F)F,–,–,–,–,23.7,–,–,Active,–,–
CC[C@@]1(O)C(=O)OCc2c1cc1n(c2=O)Cc2cc3ccccc3nc2-1 [CAMPTOTHECIN],73.6,28.4,–,8.5,–,–,–,–,–,Activity (MDA-MB-231 [18]): Active
c1cc2[nH]c3cccc4oc5cccc6oc(c1)c2[c+](c34)c65,–,–,–,–,–,–,–,–,–,pKa [19]: 5.7; inhibition at 10 µM (HCT-116 [15]): 12 to 25%; inhibition at 10 µM (MDA-MB-231 [16]): 12 to 25%
